Source: PubChem
An excerpt weighted towards active compounds, which were near 4.2% of everything screened.
TAAR1 antagonist – human TAAR1 antagonists, primary screen, Fluo-8 calcium fluorescence, CHO RD-HGA16 cells. Trace amine-associated receptor 1 (Homo sapiens), Q96RJ0. antagonist. inhibition, % at 3 µM. actives 1.5% (n = 360,000);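 active = inhibition above a per-plate cutoff, the mean inhibition of test compounds on that plate plus 3 SD, cut at about 49% in these data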
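test system = CHO RD-HGA16 cells bearing hTAAR1 | replication = singlicate | controls = DMSO-only wells and EC80 β-PEA-stimulated wells | reagent = EC80 β-phenethylamine stimulus | read-out basis = percent inhibition of PEA-evoked calcium signal, max/basal emission ratio | schedule = seeding 17-24 h prior, 75-min 37 °C, 30-min RT dye loading | signal = kinetic Fluo-8 calcium fluorescence measurement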
GalR3 antagonist – GalR3 antagonists in HEK293 cells, primary screen, cell-based, fluorescence readout | inhibition, % at 3 µM | Galanin receptor type 3 (Homo sapiens), O60755 | actives 0.44% (n = 360,000) | HEK293 GalR3-CNG cAMP membrane potential fluorescence; galR3 body fused to GalR1 C-terminus;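 active = inhibition above the screen-wide average plus 3 SD, cut at about 13% in these data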;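 also: forskolin and galanin both at EC90 stimulate the cells; cAMP rise reported by CNG channel membrane potential dye signal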
Target sequence (O60755 1-299 limits assumed): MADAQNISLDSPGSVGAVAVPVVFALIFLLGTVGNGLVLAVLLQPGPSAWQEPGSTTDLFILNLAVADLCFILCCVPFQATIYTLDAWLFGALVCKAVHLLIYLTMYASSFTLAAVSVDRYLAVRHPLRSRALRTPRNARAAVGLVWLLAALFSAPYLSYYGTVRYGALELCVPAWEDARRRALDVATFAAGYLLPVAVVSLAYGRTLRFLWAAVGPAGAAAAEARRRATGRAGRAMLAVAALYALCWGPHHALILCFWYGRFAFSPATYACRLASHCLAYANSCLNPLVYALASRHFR
OX1R antag-1 – OX1R (HCRTR1) antagonists, primary screen, fluorescence, CHO/OX1R cells, Fluo-8 calcium, orexin A; Fluo-8 calcium fluorescence; inhibition, % at 5 µM; actives 0.43% (n = 330,000); AID 434989, 2010;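 active = inhibition above its plate's threshold, mean inhibition of all tested compounds on the plate plus 3 SD, cut at about 37% in these data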
Target sequence (O43613 whole entry, looked up): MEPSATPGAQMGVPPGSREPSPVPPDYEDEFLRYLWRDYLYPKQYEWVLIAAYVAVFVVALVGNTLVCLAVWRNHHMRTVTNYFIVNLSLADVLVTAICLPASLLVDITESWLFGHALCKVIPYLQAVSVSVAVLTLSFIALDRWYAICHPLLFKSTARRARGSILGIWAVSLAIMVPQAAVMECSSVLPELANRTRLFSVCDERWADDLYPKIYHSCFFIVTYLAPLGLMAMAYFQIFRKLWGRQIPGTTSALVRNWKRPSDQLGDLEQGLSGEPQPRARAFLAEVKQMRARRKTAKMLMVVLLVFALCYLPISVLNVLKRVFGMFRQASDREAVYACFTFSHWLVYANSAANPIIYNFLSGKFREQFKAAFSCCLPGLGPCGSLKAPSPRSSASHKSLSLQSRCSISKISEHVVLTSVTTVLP
OX1R antag-2 – antagonists of human orexin 1 receptor (OX1R). Orexin/Hypocretin receptor type 1 (Homo sapiens), O43613. OX1R-expressing cells, FRET antagonist read-out. inhibition, % at 6.6 µM. actives 1.8% (n = 330,000); in the data active = inhibition mostly above about 38%, no sharp cut-off; inactive = mostly below about 40%
TAAR1 ag – human TAAR1 agonists, primary screen, Fluo-8 calcium fluorescence, CHO RD-HGA16 cells | vehicle wells 0%, saturating PEA agonist 100% | activation, % at 3 µM | actives 0.99% (n = 360,000) | AID 624467, 2012;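 active = activation above the mean activation of all test compounds in the run plus 3 SD, cut at about 38% in these data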
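Benchmarks: low control DMSO, high control PEA (EC100); System: CHO RD-HGA16 cells carrying human TAAR1 plus Gα16; Detection: Fluo-8 fluorescence, 5 s baseline then 140 s kinetic read; Schedule: 17-24 h plating, Fluo-8 75 min 37 °C, 30 min RT; Read-out basis: % activation from peak over basal fluorescence ratio, DMSO-to-PEA scaled.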
CHO parental Ca – ATP-evoked calcium signal inhibitors, parental CHO, primary screen, counter-screen for OX1R antagonist project, cell-based, fluorescence, Fluo-8 calcium dye; parental CHO-K1, ATP-induced calcium, Fluo-8 fluorescence; inhibition, % at 5.6 µM; actives 0.63% (n = 330,000);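 active = inhibition above that plate's mean sample inhibition plus 3 SD, cut at about 26% in these data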
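material = parental CHO cells | also added = ATP as calcium-mobilizing challenge | dosing = single point at 5.6 µM | detection = intracellular calcium via Fluo-8 no-wash fluorescent dye | read-out = % inhibition | benchmarks = low control ATP plus DMSO, high control DMSO only | repeats = one well per compound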
nonsel antag count – nonselective antagonists in TAAR1 counter-screen cells, counter-screen for hTAAR1 antagonist project, cell-based, fluorescence, calcium; counterscreen cell line, antagonist mode; shares compounds with TAAR1 antagonist; inhibition, % at 3 µM; AID 651780, 2012; actives 77% (n = 2,400); in the data active = inhibition above about 22%;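 also: CHO-Ga16 host cells stimulated with ATP at an EC80 level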
TAAR1 ant conf – human TAAR1 antagonists, retest of hits, confirmation, cell-based, fluorescence | AID 651785, 2012 | shares compounds with TAAR1 antagonist | TAAR1-expressing cells, fluorescence antagonist read-out | actives 40% (n = 2,400) | inhibition, % at 3 µM; in the data active = inhibition above about 49%;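 also: CHO-Ga16 host cells challenged with agonist PEA near its EC80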
Ga16 ag counter – calcium activation in Ga16-expressing cells, counter-screen for TAAR1 antagonist project, cell-based, fluorescence | shares compounds with TAAR1 antagonist | agonist counterscreen | actives 18% (n = 2,400) | activation, % at 3 µM; in the data active = activation above about 12%
TAAR1 ag count – TAAR1 activation by candidate antagonists – cell-based, fluorescence, counter-screen for TAAR1 antagonist project; shares compounds with TAAR1 antagonist; hTAAR1 cell line, agonist mode; activation, % at 3 µM; actives 2% (n = 2,400); AID 651955, 2012; in the data active = activation above about 37%;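 also: CHO cells stably expressing TAAR1 with calcium dye readout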
A number is an active result; 0 = inactive; - = no result given.

SMILES	TAAR1 antagonist	GalR3 antagonist	OX1R antag-1	OX1R antag-2	TAAR1 ag	CHO parental Ca	nonsel antag count	TAAR1 ant conf	Ga16 ag counter	TAAR1 ag count
O=C(Nc1ccc2c(c1)CCCN2C(=O)c1ccccc1)c1ccccc1Br	66	0	0	0	0	0	31	0	0	0
COC(=O)c1cc2c(c3c4cc(F)ccc4n(C(=O)c4ccccc4)c13)C(=O)N(Cc1ccco1)C2	68	0	-	-	0	-	26	0	0	0
O=C(NCc1ccccc1)C1=C[C@H](c2ccc3c(c2)OCO3)C[C@H](OCc2ccc(CO)cc2)O1	59	0	0	0	0	0	25	0	0	0
CCOC(=O)c1cc2c(=O)n3ccccc3nc2n(CCOC)c1=NC(=O)c1c(-c2c(F)cccc2Cl)noc1C	0	0	0	0	0	0	-	-	-	-
COc1ccc(-c2noc(CCC(=O)NCc3cccnc3)n2)cc1	0	0	0	0	0	0	-	-	-	-
COc1ccc(N(C)S(=O)(=O)c2cccc(C(=O)N3CCN(c4ccccc4)CC3)c2)cc1	0	0	-	-	0	-	-	-	-	-
CC(C)(C)c1ccc(CC(=O)N2CCC2(C)C(=O)Nc2ccc3[nH]ncc3c2)cc1 (stereo not drawn)	0	0	-	-	0	-	-	-	-	-
COc1cc(NS(C)(=O)=O)cc(OC)c1OC	0	0	0	0	0	0	-	-	-	-
CN(CCC1CCCCO1)Cc1cn(C)nc1-c1ccc2c(c1)OCCO2 (stereo not drawn)	0	0	0	0	0	0	-	-	-	-
Cc1ccc(S(=O)(=O)Nc2ccccc2N=Cc2ccc([N+](=O)[O-])cc2[N+](=O)[O-])cc1	64	0	-	-	0	-	0	0	0	0
O=C(NCc1ccc2c(c1)OCO2)C1CCC(CNS(=O)(=O)c2ccc(Cl)cc2)CC1 (stereo not drawn)	49	0	0	0	0	0	0	0	0	0
Cc1csc(NC(=O)c2ccc3ccccc3n2)n1	0	0	0	0	0	0	-	-	-	-
N#C/C(=C\c1ccc([N+](=O)[O-])o1)C(=O)Nc1ccc(F)cc1	0	0	0	0	0	0	-	-	-	-
COC(=O)c1[nH]c2ccccc2c1NC(=O)CN1CCN(c2cccc(Cl)c2)CC1	62	0	0	0	0	0	30	0	0	0
O=C(/C=C/c1ccccc1)NCc1cccnc1	0	0	0	0	0	0	-	-	-	-
Nc1nc(Cl)nc2c1ncn2C1CCC(CO)O1 (stereo not drawn)	0	0	-	-	0	-	-	-	-	-
O=C(Nc1ccc2c(c1)CCCN2C(=O)c1cccs1)c1cccc(F)c1	69	0	0	0	0	0	29	0	0	0
COc1ccc(N(CC(=O)NCCSc2ccccn2)S(=O)(=O)c2ccccc2)c(OC)c1	50.1	0	0	45.5	0	0	26.7	0	0	0
O=C1Nc2ccc(Br)cc2/C1=C/C(=O)c1ccccc1	0	0	-	-	0	-	-	-	-	-
Cc1ccccc1CN1C(=O)/C(=C\c2ccc(C(=O)NCCN3CCOCC3)cc2)Sc2ccccc21	53.3	0	0	0	0	0	26.4	0	0	0
CCCc1cc(C(=O)Nc2ccc(C(=O)c3ccccc3)cc2)n(C)n1	72	0	0	0	0	0	34	55	0	0
CCOC(=O)CCCSc1nnc(CCCCCN2C(=O)c3cccc4cccc(c34)C2=O)o1	58	0	0	0	0	0	37	0	0	0
CCO[C@H]1OC(C(=O)NCc2nc3ccccc3[nH]2)=C[C@@H](c2csc3ccccc23)[C@@H]1CCCO	54	0	0	0	0	0	26	0	0	0
Cc1ccc(-c2ccc(/C=N/N3C(=O)C4C5C=CC(C6CC56)C4C3=O)o2)c([N+](=O)[O-])c1 (stereo not drawn)	58	0	0	0	0	0	33	0	0	0
CCOC(=O)N1CCN(C(=O)CS(=O)(=O)Cc2nc(-c3ccccc3C)oc2C)CC1	0	-	0	0	0	0	-	-	-	-
SMILES	TAAR1 antagonist	GalR3 antagonist	OX1R antag-1	OX1R antag-2	TAAR1 ag	CHO parental Ca	nonsel antag count	TAAR1 ant conf	Ga16 ag counter	TAAR1 ag count
COc1ccc(CN2CCNC(=O)C2CC(=O)N2CCc3ccccc3C2)c(OC)c1 (stereo not drawn)	0	0	0	0	0	0	-	-	-	-
COc1cccc(CN=C2Nc3ccccc3CS2)c1	0	0	0	0	0	0	-	-	-	-
COc1cc(CNCCO)cc(Cl)c1OCc1ccccc1Cl	0	0	0	0	0	0	-	-	-	-
CC(C)(C)c1ccc(C(=O)N2CCC(=O)N([C@H](COCc3ccccc3)Cc3ccccc3)CC2)cc1	71	0	-	-	0	-	27	50	0	0
O=C1c2ccccc2/C(=C\c2ccc3[nH]ccc3c2)N1c1ccccc1	0	0	0	0	0	0	-	-	-	-
O=C(NN1CCOCC1)c1ccc([N+](=O)[O-])cc1	0	0	-	-	0	-	-	-	-	-
O=C(NCc1ccccc1Cl)c1ccc(Br)o1	104	0	0	0	0	0	0	0	0	0
COc1ccc(N(CC(=O)NCCSc2ccccc2)S(=O)(=O)c2ccccc2)cc1	65.3	0	0	0	0	0	21.6	0	0	0
COC(=O)c1cc(NS(=O)(=O)c2ccc(Cl)c(N3C(=O)c4ccc(C(=O)O)cc4C3=O)c2)cc(C(=O)OC)c1	0	0	0	0	0	0	-	-	-	-
O=C(Cc1ccccc1)Nc1nc2ccccc2[nH]1	0	0	0	0	0	0	-	-	-	-
O=C(COC(=O)c1ccccc1Nc1ccc(SC(F)F)cc1)NCc1ccco1	52	0	0	0	0	0	0	0	0	0
